Assay [1] has as its target DNA topoisomerase 2-alpha (Homo sapiens) (UniProt P11388). The assay is described as follows: Inhibition of human DNA topoisomerase-2a-mediated relaxation of supercoiled DNA pBR322 at 20 uM after 4 hrs using ethidium bromide staining by agarose gel electrophoresis analysis. The procedure, abridged: (§1)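 Supercoiled pBR322 (200 ng) incubated with human topo IIα (1 unit) ± compound for 30 min at 30 °C. Buffer: 10 mM Tris-HCl pH 7.9, 50 mM NaCl, 50 mM KCl, 5 mM MgCl2, 1 mM EDTA, 1 mM ATP, BSA. Stopped with EDTA. 1% agarose gel run at 25 V for 4 h in TAE, ethidium bromide stain, supercoiled DNA quantified by UV imaging.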

Assay [2] addresses T1, DNA topoisomerase 1 (Homo sapiens) (UniProt P11387).
T1 sequence (whole entry): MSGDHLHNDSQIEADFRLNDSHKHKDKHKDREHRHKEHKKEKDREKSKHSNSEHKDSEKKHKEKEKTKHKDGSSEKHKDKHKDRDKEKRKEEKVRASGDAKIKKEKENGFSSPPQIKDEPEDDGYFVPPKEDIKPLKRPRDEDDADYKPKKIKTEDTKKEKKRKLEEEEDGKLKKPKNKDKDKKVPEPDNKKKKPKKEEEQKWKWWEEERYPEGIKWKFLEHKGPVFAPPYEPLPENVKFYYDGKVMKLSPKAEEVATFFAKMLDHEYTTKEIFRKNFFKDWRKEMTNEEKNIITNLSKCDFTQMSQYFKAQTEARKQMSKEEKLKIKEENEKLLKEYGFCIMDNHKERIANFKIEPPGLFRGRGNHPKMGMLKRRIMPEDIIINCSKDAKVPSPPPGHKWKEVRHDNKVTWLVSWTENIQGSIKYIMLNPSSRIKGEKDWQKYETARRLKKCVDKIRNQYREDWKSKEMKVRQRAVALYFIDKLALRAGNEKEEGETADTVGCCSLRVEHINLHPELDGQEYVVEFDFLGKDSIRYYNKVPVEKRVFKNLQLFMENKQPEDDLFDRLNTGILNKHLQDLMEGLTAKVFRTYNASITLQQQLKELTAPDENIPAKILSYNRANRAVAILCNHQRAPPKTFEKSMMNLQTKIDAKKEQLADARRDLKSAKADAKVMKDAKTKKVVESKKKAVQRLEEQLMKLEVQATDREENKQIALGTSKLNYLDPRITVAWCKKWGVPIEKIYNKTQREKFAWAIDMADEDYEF
The assay is described as follows: Inhibition of recombinant human DNA topoisomerase-1-mediated relaxation of supercoiled DNA pBR322 at 100 uM after 7 hrs using ethidium bromide staining by agarose gel electrophoresis analysis. The gist of the method:
(§2)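 pBR322 (100 ng) incubated with recombinant human topo I (0.4 units) ± compound for 30 min at 37 °C. Buffer: 10 mM Tris-HCl pH 7.9, 150 mM NaCl, 0.1% BSA, 1 mM spermidine, 5% glycerol. Quenched with sarcosyl stop solution. 1% agarose gel run at 15 V for 7 h in TAE, ethidium bromide stain, supercoiled DNA quantified under UV.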

The nature of assay [3]: Cytotoxicity against human MCF10A cells after 2 days. The class given is cell-based, MCF-10A. Conditions: Homo sapiens, MCF-10A, 48 h. The procedure, abridged:
(§3)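 Cells seeded at 2-4 × 10^4 per well in medium with 10% FBS and incubated overnight at 37 °C, 5% CO2. Graded compound concentrations added on day 2. CCK-8 reagent added on day 4 for a further 4 h, absorbance read at 450 nm. IC50 from a four-parameter logistic fit; mean ± S.D. of three experiments run in triplicate.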

Assay [4] is described as follows: Cytotoxicity against human HCT15 cells after 2 days. It is filed as functional, cell-based, HCT-15. Conditions: Homo sapiens, HCT-15, 48 h. The procedure, abridged:
as §3

For assay [5], the target named is DNA topoisomerase 2-alpha (Homo sapiens) (UniProt P11388). The assay is described as follows: Inhibition of human DNA topoisomerase-2a-mediated relaxation of supercoiled DNA pBR322 at 100 uM after 4 hrs using ethidium bromide staining by agarose gel electrophoresis analysis. The procedure, abridged: as §1
Assay [6] relates to DU-145. Briefly: Cytotoxicity against human DU145 cells after 2 days. The class given is functional, cell-based. As to conditions: Homo sapiens, DU-145, 48 h. The gist of the method: as §3
The test system of assay [7] is T47D. Briefly: Cytotoxicity against human T47D cells after 2 days. It is filed as functional, cell-based. Conditions: Homo sapiens, T47D, 48 h. The gist of the method: as §3
Assay [8] has as its system HeLa. Briefly: Cell cycle arrest in human HeLa cells assessed as accumulation at G2/M phase phase after 24 hrs using […] by flow cytometry analysis relative to control. It is filed as functional, cell-based. The procedure, abridged:
(§4)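 HeLa cells exposed to graded compound concentrations for 24 h, harvested by centrifugation, PBS-washed twice, fixed overnight on ice in 70% ethanol. Stained with 10 μg/mL propidium iodide plus 0.5 mg/mL RNase and 0.1% Triton X-100 in PBS, 30 min at 37 °C in the dark. Flow cytometry gates: sub-G0/G1, G0/G1, S, G2/M.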
On the technique in general: A flow cytometer gives signals particle by particle.

Assay [9] concerns HeLa. Briefly: Cell cycle arrest in human HeLa cells assessed as accumulation at sub-G0/G1 phase after 24 hrs using […] by flow cytometry analysis relative to control. It is filed as functional, cell-based. The gist of the method:
as §4

Assay [10] addresses T1, DNA topoisomerase 1 (Homo sapiens). The assay is described as follows: Inhibition of recombinant human DNA topoisomerase-1-mediated relaxation of supercoiled DNA pBR322 at 20 uM after 7 hrs using ethidium bromide staining by agarose gel electrophoresis analysis. The procedure, abridged:
as §2

The subject of assay [11] is HeLa. The assay is described as follows: Cell cycle arrest in human HeLa cells assessed as accumulation at G2/M phase phase at 50 uM after 24 hrs using […] by flow cytometry analysis relative to control. It is filed as functional. The gist of the method:
as §4

Assay [12] has as its system HeLa. Briefly: Cell cycle arrest in human HeLa cells assessed as accumulation at G0/G1 phase phase at 25 uM after 24 hrs using […] by flow cytometry analysis relative to control. The class given is functional. The gist of the method:
as §4

The subject of assay [13] is HeLa. The assay is described as follows: Cell cycle arrest in human HeLa cells assessed as accumulation at sub-G0/G1 phase at 25 uM after 24 hrs using […] by flow cytometry analysis relative to control. It is filed as functional. The procedure, abridged: as §4
Assay [14] has as its system HeLa. Briefly: Cell cycle arrest in human HeLa cells assessed as accumulation at G2/M phase phase at 5 uM after 24 hrs using ethidium bromide staining by flow cytometry analysis relative to control. It is filed as functional. As to conditions: in the assay text read “propidium iodide staining” for “ethidium bromide staining”. The procedure, abridged: as §4
Assay [15] deals with HeLa. Briefly: Cell cycle arrest in human HeLa cells assessed as accumulation at S phase phase at 5 uM after 24 hrs using ethidium bromide staining by flow cytometry analysis relative to control. It is filed as functional. As to conditions: in the assay text read “propidium iodide staining” for “ethidium bromide staining”. The gist of the method:
as §4

Assay [16] deals with HeLa. Briefly: Cell cycle arrest in human HeLa cells assessed as accumulation at G0/G1 phase phase at 5 uM after 24 hrs using ethidium bromide staining by flow cytometry analysis relative to control. It is filed as functional. Conditions: in the assay text read “propidium iodide staining” for “ethidium bromide staining”. The gist of the method: as §4
The test system of assay [17] is HeLa. Briefly: Cell cycle arrest in human HeLa cells assessed as accumulation at S phase phase at 25 uM after 24 hrs using […] by flow cytometry analysis relative to control. The class given is functional. The procedure, abridged:
as §4

Assay [18] deals with HeLa. Briefly: Cell cycle arrest in human HeLa cells assessed as accumulation at sub-G0/G1 phase at 10 uM after 24 hrs using ethidium bromide staining by flow cytometry analysis relative to control. As to conditions: in the assay text read “propidium iodide staining” for “ethidium bromide staining”. The class given is functional. The gist of the method:
as §4

The subject of assay [19] is HeLa. Briefly: Cell cycle arrest in human HeLa cells assessed as accumulation at G0/G1 phase phase at 10 uM after 24 hrs using ethidium bromide staining by flow cytometry analysis relative to control. The class given is functional. As to conditions: in the assay text read “propidium iodide staining” for “ethidium bromide staining”. The gist of the method:
as §4

For assay [20], the system named is HeLa. Briefly: Cell cycle arrest in human HeLa cells assessed as accumulation at G2/M phase phase at 25 uM after 24 hrs using […] by flow cytometry analysis relative to control. It is filed as functional. The gist of the method: as §4
The test system of assay [21] is HeLa. The assay is described as follows: Cell cycle arrest in human HeLa cells assessed as accumulation at S phase phase at 10 uM after 24 hrs using ethidium bromide staining by flow cytometry analysis relative to control. The class given is functional. As to conditions: in the assay text read “propidium iodide staining” for “ethidium bromide staining”. The gist of the method: as §4

Assay [22] relates to HeLa. The assay is described as follows: Cell cycle arrest in human HeLa cells assessed as accumulation at S phase phase at 50 uM after 24 hrs using […] by flow cytometry analysis relative to control. It is filed as functional. The procedure, abridged:
as §4

The subject of assay [23] is HeLa. Briefly: Cell cycle arrest in human HeLa cells assessed as accumulation at sub-G0/G1 phase at 50 uM after 24 hrs using […] by flow cytometry analysis relative to control. The class given is functional. The procedure, abridged: as §4
Assay [24] concerns HeLa. Briefly: Cell cycle arrest in human HeLa cells assessed as accumulation at G0/G1 phase phase at 50 uM after 24 hrs using […] by flow cytometry analysis relative to control. It is filed as functional. The gist of the method: as §4
Assay [25] relates to HeLa. The assay is described as follows: Cell cycle arrest in human HeLa cells assessed as accumulation at G2/M phase phase at 10 uM after 24 hrs using ethidium bromide staining by flow cytometry analysis relative to control. The class given is functional. Conditions: in the assay text read “propidium iodide staining” for “ethidium bromide staining”. The procedure, abridged:
as §4

Molecules are shown by their SMILES. Several values for one entry are separate records, joined by “and”; a condition that tells them apart may be missing. Equal entries are not always repeated.

The source of these data is ChEMBL document CHEMBL3286131, “Design, synthesis and systematic evaluation of cytotoxic 3-heteroarylisoquinolinamines as topoisomerases inhibitors” (Eur J Med Chem, 2014).

Chain of DNA topoisomerase 2-alpha (Homo sapiens) (P11388 whole entry): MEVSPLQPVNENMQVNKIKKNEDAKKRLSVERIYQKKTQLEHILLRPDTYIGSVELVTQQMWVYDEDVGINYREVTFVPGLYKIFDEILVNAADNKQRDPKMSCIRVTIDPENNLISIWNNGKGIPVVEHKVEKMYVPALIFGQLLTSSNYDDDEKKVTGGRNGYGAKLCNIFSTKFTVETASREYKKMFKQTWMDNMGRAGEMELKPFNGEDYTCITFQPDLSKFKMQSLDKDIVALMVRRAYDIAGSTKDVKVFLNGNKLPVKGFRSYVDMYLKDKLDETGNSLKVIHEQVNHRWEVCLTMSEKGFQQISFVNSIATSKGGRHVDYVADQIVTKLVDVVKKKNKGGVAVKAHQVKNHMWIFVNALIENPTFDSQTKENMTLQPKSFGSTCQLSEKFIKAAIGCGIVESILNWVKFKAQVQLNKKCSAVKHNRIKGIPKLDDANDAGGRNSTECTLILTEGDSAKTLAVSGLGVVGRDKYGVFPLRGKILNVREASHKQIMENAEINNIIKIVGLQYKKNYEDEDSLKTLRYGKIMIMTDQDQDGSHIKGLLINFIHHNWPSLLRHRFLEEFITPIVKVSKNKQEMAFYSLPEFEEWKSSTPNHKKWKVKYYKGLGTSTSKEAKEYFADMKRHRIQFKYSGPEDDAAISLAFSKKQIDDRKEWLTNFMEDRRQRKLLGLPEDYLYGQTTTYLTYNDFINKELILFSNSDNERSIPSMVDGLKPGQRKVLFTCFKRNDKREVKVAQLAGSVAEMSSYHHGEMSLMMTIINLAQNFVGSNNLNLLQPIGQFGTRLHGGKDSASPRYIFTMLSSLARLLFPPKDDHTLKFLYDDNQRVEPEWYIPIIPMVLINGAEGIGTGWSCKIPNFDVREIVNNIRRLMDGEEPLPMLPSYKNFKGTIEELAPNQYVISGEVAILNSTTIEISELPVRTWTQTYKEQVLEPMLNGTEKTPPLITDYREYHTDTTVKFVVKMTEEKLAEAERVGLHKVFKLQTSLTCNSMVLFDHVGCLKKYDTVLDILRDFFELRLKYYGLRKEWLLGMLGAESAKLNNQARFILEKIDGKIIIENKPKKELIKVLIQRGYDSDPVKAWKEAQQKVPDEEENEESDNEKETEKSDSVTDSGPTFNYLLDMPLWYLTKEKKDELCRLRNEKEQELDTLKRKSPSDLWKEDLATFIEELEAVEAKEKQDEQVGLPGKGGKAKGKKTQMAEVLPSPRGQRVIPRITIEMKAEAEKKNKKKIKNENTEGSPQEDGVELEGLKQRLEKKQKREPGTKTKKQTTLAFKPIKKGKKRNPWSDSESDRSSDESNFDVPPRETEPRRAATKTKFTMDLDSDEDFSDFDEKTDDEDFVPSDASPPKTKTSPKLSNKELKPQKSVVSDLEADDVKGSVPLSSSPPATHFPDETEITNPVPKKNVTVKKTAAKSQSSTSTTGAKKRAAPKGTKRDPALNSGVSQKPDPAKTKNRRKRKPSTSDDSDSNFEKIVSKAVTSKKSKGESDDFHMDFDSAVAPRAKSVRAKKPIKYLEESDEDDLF

As a reminder, the inhibition is the change of the read-out against control, counted positive when it falls. As to `c1csc(-c2cc3ccccc3c(N3CCOCC3)n2)c1`, the inhibition in assay [1] and in [2] was 0% in each case.
Broadly, the IC50 is the point on the concentration scale where inhibition reaches its midpoint. A higher IC50 goes with weaker potency. Turning to `Cc1ccc2c(NCc3ccccc3)nc(-c3cccs3)cc2c1`, the inhibition in assay [1] was 1.1%; in assay [2] it was 0%; in [5], 68.9%. In addition, the IC50 was > 50 µM in assay [3], 8.62 µM in [4], > 50 µM in assay [6] and 6.57 µM in assay [7].
In the case of `Nc1nc(-c2cccs2)cc2ccccc12`, the inhibition is 0% in assay [1]; 0% in assay [2]; 14.6% and 22.5% in [5]. In addition, the Activity entry in [8] and in assay [9] was “Dose-dependent effect” throughout.
In the case of `Cc1ccc2cc(-c3cccs3)nc(N3CCN(C)CC3)c2c1`, the inhibition in assay [2] was 29.6% and 35.9%; in [10], 0%; in [5] it was 0%.
Turning to `Cc1ccc2cc(-c3cccs3)nc(N3CCOCC3)c2c1`, the inhibition in assay [2] was 71.9% and 77.9%; in assay [10] it was 1.1% and 3.7%; in [5], 0% and 5.1%.
On to `CCN1CCN(c2nc(-c3cccs3)cc3ccc(C)cc23)CC1`, for which the inhibition in assay [10] is 6.5%; in assay [5], 0%.
For the molecule `c1csc(-c2cc3ccccc3c(N3CCCCC3)n2)c1`, the inhibition is 0.5% and 1.8% in assay [1]; 0% in [2]; 42.9% and 48.1% in assay [5].
For `Cc1ccc2c(N3CCNCC3)nc(-c3cccs3)cc2c1`, the inhibition was 0% in [1]; 59% and 59.6% in assay [2]; 0% in assay [10].
With `Cc1ccc2cc(-c3cccs3)nc(N3CCCCC3)c2c1`, the inhibition is 77.5% and 89.6% in assay [2]; 0% in [10]; 3.6% and 13.7% in [5].
Turning to `Cc1ccc2cc(-c3cccs3)nc(N3CCNCC3)c2c1`, the Activity in [11] came to 1.35%; in assay [12], 49.19%; in [13] it was 26.67%; in assay [14], 14.91%; in assay [15], 11.32%; in [16] it was 65.59%. Also, the Activity is on record as 4.72% in [17]; 5.76% in assay [18]; 68.71% in [19]; 18.81% in [20]; 10.13% in assay [21]; 1.26% in [22]. Besides, the Activity is listed as 90.48% in [23], 6.92% in [24] and 14.5% in assay [25]. In addition, the half-inhibitory concentration (IC50) in assay [3] amounted to 5.54 µM; in assay [4], 1.29 µM; in assay [6] it was 4.15 µM; in [7] it was 1.14 µM. In addition, the figures for the inhibition in [2], in [10] and in [5] were 10.7%, 0% and 22.1%, respectively.
Consider `Cc1ccc2c(N3CCOCC3)nc(-c3cccs3)cc2c1`, for which the inhibition is 1.7% in assay [1] and 0% in [2].
As for `Cc1ccc2c(N3CCCCC3)nc(-c3cccs3)cc2c1`, the values for the inhibition in assay [1] and in assay [10] were 1.1% and 0%, respectively.
As for `c1csc(-c2cc3ccccc3c(N3CCNCC3)n2)c1`, the inhibition in assay [1] was 0%; in assay [10], 0.6% and 4.8%.
